# Laboratory results taken from ChEMBL document CHEMBL1132157 (J Med Chem, 1999).
# How the values were obtained:
# [1] = target: T1, 5-hydroxytryptamine receptor 1B (Homo sapiens, UniProt P28222); test: Binding affinity at cloned human 5-hydroxytryptamine 1B receptor stably expressed in CHO cells by [3H]5-HT displacement.; type: cell-based
# [2] = target: T2, 5-hydroxytryptamine receptor 1D (Homo sapiens, UniProt P28221); test: Agonist-induced [35S]- GTPgammaS binding in CHO cells stably transfected with 5-hydroxytryptamine 1D receptor; type: cell-based
# Outline: (§1)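 Membranes from thawed CHO cells with human 5-HT1D, prepared in ice-cold 20 mM Hepes/EDTA at pH 7.4, spun at 40000g. Assay buffer: 100 mM NaCl, 10 mM MgCl2, 0.1% ascorbate, 10 μM pargyline. GDP 100 μM plus drug, 20 min at 30 °C, then ice 15 min. Then 100 pM [35S]GTPγS, 30 min at 30 °C, filtration. Emax is taken as % of maximal 5-HT response; duplicates, 2–5 occasions.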
# [3] = target: T2, 5-hydroxytryptamine receptor 1D; test: Binding affinity at human cloned 5-hydroxytryptamine 1D receptor stably expressed in CHO cells by [3H]5-HT displacement.; type: cell-based
# Outline: (§2)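 Membranes from thawed CHO cells with human 5-HT1B or 5-HT1D, washed in 50 mM Tris-HCl pH 7.7, preincubated 10 min at 37 °C to remove endogenous 5-HT. Buffer holds 0.1% ascorbate, 10 μM pargyline and 4 mM CaCl2. Uses 2.0 nM [3H]5-HT, 30 min at 37 °C; 10 μM 5-HT defines nonspecific binding. Filtration; IC50 by nonlinear regression; duplicates, 2–5 occasions.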
# [4] = target: T2, 5-hydroxytryptamine receptor 1D; test: Maximum stimulation of [35S]GTP-gamma-S, binding in CHO cells expressing human 5-HT-1d relative to 5-HT; type: functional, cell-based; outline: as §1
# [5] = Ratio of IC50 for human 5-HT1B to human 5-HT1D receptors
# [6] = target: T1, 5-hydroxytryptamine receptor 1B; test: Displacement of [3H]5-HT binding to cloned 5-hydroxytryptamine 1B receptor stably expressed in CHO cells; type: cell-based; outline: as §2
# [7] = target: T2, 5-hydroxytryptamine receptor 1D; test: Displacement of [3H]5-HT binding to cloned human 5-hydroxytryptamine 1D receptor stably expressed in CHO cells; type: cell-based; outline: as §2
# T2 sequence (P28221 whole entry): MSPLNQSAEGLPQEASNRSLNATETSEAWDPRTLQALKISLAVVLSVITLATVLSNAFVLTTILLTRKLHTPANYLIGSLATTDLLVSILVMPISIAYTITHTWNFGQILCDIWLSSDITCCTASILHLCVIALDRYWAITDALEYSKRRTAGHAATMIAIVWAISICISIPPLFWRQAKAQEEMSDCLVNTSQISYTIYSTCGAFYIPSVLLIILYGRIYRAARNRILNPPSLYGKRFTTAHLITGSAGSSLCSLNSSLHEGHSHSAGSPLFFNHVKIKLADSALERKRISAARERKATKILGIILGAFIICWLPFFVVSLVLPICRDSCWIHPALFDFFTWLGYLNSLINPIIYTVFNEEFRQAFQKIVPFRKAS
# T1 sequence (P28222 whole entry): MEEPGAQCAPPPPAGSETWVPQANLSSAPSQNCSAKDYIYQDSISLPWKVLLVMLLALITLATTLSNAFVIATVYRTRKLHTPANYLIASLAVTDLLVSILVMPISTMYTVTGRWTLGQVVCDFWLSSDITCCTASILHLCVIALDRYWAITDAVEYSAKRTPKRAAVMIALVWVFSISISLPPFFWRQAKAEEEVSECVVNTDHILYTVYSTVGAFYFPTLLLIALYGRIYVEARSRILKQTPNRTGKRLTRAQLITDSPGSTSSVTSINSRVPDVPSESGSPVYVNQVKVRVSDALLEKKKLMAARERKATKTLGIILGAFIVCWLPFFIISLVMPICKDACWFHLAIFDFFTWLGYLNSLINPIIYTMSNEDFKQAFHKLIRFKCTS
IC50 [1] [nM],EC50 [2] [nM],IC50 [3] [nM],Efficacy [4] [%],Selectivity [5],IC50 [6] [nM],IC50 [7] [nM],SMILES
230,0.5,1.9,99,120,–,–,CC(NC1CCN(CCCc2c[nH]c3ccc(-n4cnnc4)cc23)CC1)c1ccc(F)cc1 (stereo not given)
85,15,7.6,61,11,–,–,C[C@@H](NC1CCN(CCCc2c[nH]c3ccc(-n4cnnc4)cc23)CC1)C(=O)Nc1ccccc1
160,2.6,3.5,67,46,–,–,OC[C@@H](NC1CCN(CCCc2c[nH]c3ccc(-n4cnnc4)cc23)CC1)c1ccccc1
81,–,9.8,–,8.3,–,–,CC#CCN(C)C1CCN(CCCc2c[nH]c3ccc(-n4cnnc4)cc23)CC1
210,–,12,–,18,–,–,C[C@@H](NC1CCN(CCCc2c[nH]c3ccc(-n4cnnc4)cc23)CC1)[C@@H](O)c1ccccc1
100,14,8.3,74,12,–,–,OC[C@@H](Cc1ccccc1)NC1CCN(CCCc2c[nH]c3ccc(-n4cnnc4)cc23)CC1
120,9.3,4.7,73,26,–,–,NC(=O)OC[C@H](NC1CCN(CCCc2c[nH]c3ccc(-n4cnnc4)cc23)CC1)c1ccccc1
95,12,0.6,76,160,–,–,C[C@H](NC1CCN(CCCc2c[nH]c3ccc(-n4cnnc4)cc23)CC1)c1ccccc1
78,–,15,–,5.2,–,–,CS(=O)(=O)NC[C@H](NC1CCN(CCCc2c[nH]c3ccc(-n4cnnc4)cc23)CC1)c1ccccc1
–,2.2,–,72,62,74,1.2,Oc1nc2ccccc2n1C1CCN(CCCc2c[nH]c3ccc(-n4cnnc4)cc23)CC1
–,12,–,73,10,60,6.2,O=S(=O)(NCC1CCN(CCCc2c[nH]c3ccc(-n4cnnc4)cc23)CC1)c1ccccc1
–,3.5,–,81,33,140,4.3,CN(Cc1cccs1)C1CCN(CCCc2c[nH]c3ccc(-n4cnnc4)cc23)CC1
–,7.4,–,77,98,400,4.1,OC[C@H](NC1CCN(CCCc2c[nH]c3ccc(-n4cncn4)cc23)CC1)c1ccccc1
–,2.8,–,94,40,24,0.6,CC(=O)Nc1ccc(CN(C)CC2CCN(CCCc3c[nH]c4ccc(-n5cnnc5)cc34)CC2)cc1
–,30,–,81,20,150,7.6,C[C@H](O)[C@H](NC1CCN(CCCc2c[nH]c3ccc(-n4cnnc4)cc23)CC1)c1ccccc1
–,18,–,69,23,420,18,C[C@@H](NC1CCN(CCCc2c[nH]c3ccc(-n4cncn4)cc23)CC1)c1ccccc1
71,–,4.3,–,17,–,–,CN(C1CCN(CCCc2c[nH]c3ccc(-n4cnnc4)cc23)CC1)[C@H](CO)c1ccccc1
350,–,29,–,12,–,–,CC(=O)Nc1ccc([C@@H](C)NC2CCN(CCCc3c[nH]c4ccc(-n5cnnc5)cc34)CC2)cc1
–,8.9,–,89,240,1200,5,COC[C@H](NC1CCN(CCCc2c[nH]c3ccc(Cn4cncn4)cc23)CC1)c1ccc(F)cc1
–,13,–,75,32,210,6.6,O[C@@H]1Cc2ccccc2[C@H]1NC1CCN(CCCc2c[nH]c3ccc(-n4cnnc4)cc23)CC1
